Assay [1] concerns the target Glutamate NMDA receptor. Briefly: Binding affinity against phencyclidine (PCP) site of N-methyl-D-aspartate glutamate receptor from rat brain, using [3H]- TCP as radioligand. The method in brief:
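Male Sprague-Dawley rat whole-brain membranes, washed by repeated homogenization/centrifugation in 50 mM Tris-HCl pH 7.7, frozen at -70 °C, assayed in 5 mM Tris-HCl at 0.5 mg protein/tube. [3H]TCP about 1 nM final with varying compound concentrations, 25 min at room temperature. Nonspecific binding with 100 μM PCP. Filtration, scintillation counting, Ki calculated. At least three determinations in triplicate.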

The nature of assay [2]: Neuroprotection was determined against NMDA induced cell death in cultured mouse cortical neuron. Format: functional. In outline: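 Primary cortical neurons from Swiss-Webster mouse embryos at 16 days post conception, trypsinized, plated at 50 000 cells/well, cytosine arabinoside from day 5, used on day 13. Cells were washed and exposed 30 min to 500 µM NMDA with or without varying concentrations of test agent in MEM, then returned to MEM alone. MK-801 10 µM served as positive control.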

pIC50, pKi: −log10 of the molar value.

Broadly, the pKi is the Ki on a negative log10 scale, so that one unit is a factor of ten. A high value points to a low Ki. Usually pIC50 stands for −log10 of the IC50, conventionally taken in molar units. Read a high pIC50 as a small IC50.

Turning to `Cn1nc[n+]2c1C1c3ccccc3C2CC1(c1ccoc1)c1ccoc1` (configuration not stated), the pKi in assay [1] was 7.85.

As for `c1ccc(-n2cc[n+]3c2C2c4ccccc4C3CC2(c2ccoc2)c2ccoc2)cc1` (configuration not stated), the pKi in assay [1] is 7.28.

In assay [2], `c1ccc2c(c1)C1CC(c3ccoc3)(c3ccoc3)C2c2scc[n+]21` (configuration not stated) had a pIC50 of 7.30. For the same compound, the pKi in assay [1] is 8.54.

For the compound `c1ccc2c(c1)C1CC(c3ccoc3)(c3ccoc3)C2c2cccc[n+]21` (configuration not stated), the pIC50 in assay [2] was 7.35.

In assay [1], `C1=C[N+]2=C(C1c1cccc3ccccc13)C1c3ccccc3C2CC1(c1ccoc1)c1ccoc1` (configuration not stated) gave a pKi of 6.48.

Consider `c1ccc(C(c2ccccc2)n2cc[n+]3c2C2c4ccccc4C3CC2(c2ccoc2)c2ccoc2)cc1` (configuration not stated), for which the pKi in assay [1] was 6.51.

`CCOC1(OCC)C2c3ccccc3C([n+]3ccn(Cc4ccccc4)c32)C1(C)C` (configuration not stated) showed a pKi in assay [1] of 8.00.

Turning to `CCCCn1cc[n+]2c1C1c3ccccc3C2CC1(c1ccoc1)c1ccoc1` (configuration not stated), the pKi in assay [1] was 7.44. This pKi is 0.56 log units lower than that of the compound before.

For `c1ccc2c(c1)C1CC(c3ccoc3)(c3ccoc3)C2c2n(Cc3ccc4ccccc4c3)cc[n+]21` (configuration not stated), the pKi in assay [1] is 6.48.

For `CCOC1(OCC)C2c3ccccc3C([n+]3ccccc32)C1(C)C` (configuration not stated), in assay [2], the pIC50 was 7.22.

On to `c1ccc(CCCn2cc[n+]3c2C2c4ccccc4C3CC2(c2ccoc2)c2ccoc2)cc1` (configuration not stated), for which the negative logarithm of the Ki (pKi) in assay [1] is 7.17.

In assay [2], `CCOC1(OCC)C2c3ccccc3C([n+]3ccsc32)C1(C)C` (configuration not stated) gave a pIC50 of 6.76. In assay [1], this compound had a pKi of 8.21.

`CCOC1(OCC)C2c3ccccc3C([n+]3ccn(C)c32)C1(C)C` (configuration not stated) had a pIC50 in assay [2] of 7.28. The compound also showed a pKi in assay [1] of 8.09.

`Cn1cc[n+]2c1C1c3ccccc3C2CC1(c1ccoc1)c1ccoc1` (configuration not stated) gave a pIC50 in assay [2] of 6.59. This compound had a pKi in assay [1] of 8.54.

In turn, `CCOC1(OCC)C2c3ccccc3C([n+]3cnn(C)c32)C1(C)C` (configuration not stated) gave a pKi in assay [1] of 7.52.

In assay [2], `c1ccc(Cn2cc[n+]3c2C2c4ccccc4C3CC2(c2ccoc2)c2ccoc2)cc1` (configuration not stated) had a pIC50 of 7.38. In assay [1], this compound had a pKi of 8.11.

In turn, `C[C@]12N[C@H](Cc3ccccc31)c1ccccc12` [DIZOCILPINE] had a pIC50 in assay [2] of 7.17.

These data come from ChEMBL document CHEMBL1128370, “Novel NMDA antagonists: replacement of the pyridinium ring of 6,11-ethanobenzo[b]quinolizinium cations with heteroisoquinolinium cations” (J Med Chem, 1995).
